Consider 9 compounds from ChEMBL document CHEMBL1137687, “Anti-HIV evaluation of benzo[d]isothiazole hydrazones” (Eur J Med Chem, 2009).

Series [1] relates to Human immunodeficiency virus 1. As to the kind of experiment: Antiviral activity against NNRTI-resistant HIV1 3B with reverse transcriptase K103R+V179D+P225H mutation in human MT4 cells assessed as protection against virus-induced cytopathogenicity after 4 days by MTT assay. Particulars: Human immunodeficiency virus 1, 3B, MT4, 96 h. The series is classed as functional, organism-based. Summed up:
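K103R+V179D+P225H (EFV^R) virus, from IIIB passaged in MT-4 cells under efavirenz; stock 4.0×10⁷ CCID50/mL. Added to 1×10⁴ MT-4 cells/well (RPMI 1640, 10% FCS, 37 °C, 5% CO2) with compound dilutions from 100 mM DMSO stock, amount causing complete cytopathogenicity at day 4. Viability by MTT; EC50 = concentration giving 50% protection.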
On the technique in general: Cytopathic effects are the visible damage that an infection or toxin causes in cultured cells.

The nature of series [2]: Cytotoxicity against mock-infected human MT4 cells after 4 days by MTT assay. The class given is cell-based. Put shortly:
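Mock-infected MT-4 cells, 1 × 10⁴ per well in RPMI 1640 with 10% FCS, 37 °C, 5% CO₂. Exposed to serial compound dilutions from a 100 mM DMSO stock diluted in medium, in parallel with the antiviral assay. Viability read by MTT. CC₅₀ taken as concentration reducing viability of mock-infected cells by 50%.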
In general terms: Tetrazolium dyes change colour on reduction, which living cells bring about.

Series [3] has as its system Human immunodeficiency virus 1. As to the kind of experiment: Antiviral activity against wild type HIV1 3B assessed as protection as protection against virus-induced cytopathogenicity after 4 days by MTT assay. The series is classed as functional. Particulars: Human immunodeficiency virus 1, 3B, 96 h. Summed up: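 HIV-1 IIIB from supernatants of persistently infected H9/IIIB cells. MT-4 cells, 1 × 10⁴ per well in RPMI 1640 with 10% FCS, exposed to serial compound dilutions (100 mM DMSO stock diluted in medium). Virus inoculum sized in CCID₅₀ to give complete cytopathogenicity by day 4. Incubated at 37 °C, then viability read by MTT. EC₅₀ taken as concentration giving 50% protection from virus-induced cytopathogenicity.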

For series [4], the system named is Human immunodeficiency virus 1. As to the kind of experiment: Antiviral activity against NNRTI-resistant HIV1 with reverse transcriptase Y181C mutation in human MT4 cells assessed as protection against virus-induced cytopathogenicity after 4 days by MTT assay. The series is classed as functional, organism-based. Particulars: Human immunodeficiency virus 1, MT4, 96 h. Summed up: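 Y181C virus (NIH N119) came from an AZT-sensitive clinical isolate passaged in CEM then MT-4 cells with nevirapine; stock 1.2×10⁸ CCID50/mL. It infected 1×10⁴ MT-4 cells/well (RPMI 1640, 10% FCS, 37 °C, 5% CO2) with compound dilutions from 100 mM DMSO stock, at a dose giving full cytopathogenicity by day 4. Readout MTT; EC50 = 50% protection.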

In series [5] the test system is Human immunodeficiency virus 1. As to the kind of experiment: Antiviral activity against NNRTI-resistant HIV1 3B with reverse transcriptase K103N+Y181C mutation in human MT4 cells assessed as protection against virus-induced cytopathogenicity after 4 days by MTT assay. The class given is functional, organism-based. Particulars: Human immunodeficiency virus 1, 3B, MT4, 96 h. Summed up: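 MT-4 cells (RPMI 1640, 10% FCS, 37 °C, 5% CO2), 1×10⁴/well, with compound serial dilutions from 100 mM DMSO stock, infected with K103N+Y181C virus (NIH A17, from IIIB passaged in H9 cells with BI-RG 587; stock 2.1×10⁷ CCID50/mL) at dose giving full cytopathogenicity by day 4. MTT viability; EC50 = 50% protection.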

pEC50: −log10 of the molar value. Some results are limits rather than exact numbers.

As to `Cc1ccc2sn(/N=C/c3ccc4c(c3)OCO4)c(=O)c2c1`, the pEC50 – broadly, the negative decadic logarithm of the EC50, by convention in mol/L – in series [1] was 4.70; in series [3], 4.48; in series [4], 4.48; in series [5], 4.33. For the same compound, in series [2], the CC50 (in general, the concentration that lowers cell viability or growth by half) at 96 h is more than 100 µM.

In the case of `COc1ccc(/C=N/n2sc3ccc(C)cc3c2=O)cc1`, the pEC50 in series [1], in series [3], in series [4] and in series [5] was less than 4.26 in each case. Moreover, it took 55 µM to reach half-maximal cytotoxicity in series [2] (CC50 at 96 h).

As for `Cc1ccc2sn(/N=C/c3cccc(O)c3)c(=O)c2c1`, the negative logarithm of the EC50 (pEC50) was 5.08 in series [1], less than 4.80 in series [3], less than 4.80 in series [4] and less than 4.80 in series [5]. The CC50 at 96 h in series [2] is 16 µM.

Turning to `Cc1ccc2sn(/N=C/c3ccc(O)c(O)c3)c(=O)c2c1`, the pEC50 in series [1], in series [3], in series [4] and in series [5] was less than 4.31 in each case. In addition, the midpoint of cytotoxicity in series [2], the CC50 at 96 h, lay at 49 µM.

As for `COc1cc(/C=N/n2sc3ccc(C)cc3c2=O)ccc1O`, the pEC50 in series [1], in series [3], in series [4] and in series [5] was less than 4.80 each time. The compound also registered a CC50 at 96 h in series [2] of 16 µM.

On to `Cc1ccc2sn(/N=C/c3ccco3)c(=O)c2c1`, for which the pEC50 in series [1], in series [3], in series [4] and in series [5] was less than 4.74 each time. This compound had a CC50 at 96 h in series [2] of 18 µM.

For the compound `Cc1ccc2sn(/N=C/C=C/c3ccccc3)c(=O)c2c1`, the pEC50 in series [1], in series [3], in series [4] and in series [5] was less than 4.72 in each case. For the same compound, the CC50 at 96 h in series [2] turned out to be 19 µM.

In the case of `CCCCCCCCCCC/C=N/n1sc2ccc(C)cc2c1=O`, the negative logarithm of the EC50 (pEC50) in series [1], in series [3], in series [4] and in series [5] was less than 4.72 each time. This compound also registered a CC50 at 96 h in series [2] of 19 µM.

As to `Cc1ccc2sn(/N=C/c3ccc(O)cc3)c(=O)c2c1`, the pEC50 in series [1] was not above 4.64; in series [3] it was less than 4.64; in series [4] it was less than 4.64; in series [5] it was less than 4.64. The same compound showed a CC50 at 96 h in series [2] of 23 µM.
